# Target: T1, Adenosine receptor A2b (Homo sapiens) (UniProt P29275)
# T1 sequence (whole entry): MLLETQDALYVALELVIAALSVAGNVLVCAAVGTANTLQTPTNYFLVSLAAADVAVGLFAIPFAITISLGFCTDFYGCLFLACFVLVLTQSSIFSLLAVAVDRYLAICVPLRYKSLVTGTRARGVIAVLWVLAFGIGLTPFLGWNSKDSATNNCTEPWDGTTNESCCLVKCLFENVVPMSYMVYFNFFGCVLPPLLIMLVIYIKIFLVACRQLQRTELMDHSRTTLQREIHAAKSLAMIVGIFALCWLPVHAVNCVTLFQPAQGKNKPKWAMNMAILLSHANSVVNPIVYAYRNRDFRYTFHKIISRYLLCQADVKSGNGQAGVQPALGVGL
# Assay: Agonist activity human adenosine A2B receptor expressed in CHO cells assessed as stimulation of adenylate cyclase relative to NECA
# Type: functional, cell-based
# Outline: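 Stably transfected CHO cells; cAMP accumulation by enzyme immunoassay kit. Relative potency computed as pEC50(compound) minus pEC50(NECA) determined in the same publication.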
row,SMILES,Activity
1,CCNC[C@H]1O[C@@H](n2cnc3c(NC(=N)N)ncnc32)[C@H](O)[C@@H]1O,0.41
2,CCNC(=O)[C@H]1O[C@@H](n2cnc3c(NC)ncnc32)[C@H](O)[C@@H]1O,-0.787
3,CCNC(=O)[C@H]1O[C@@H](n2cnc3c(NNC(=O)c4sccc4C)nc(Cl)nc32)[C@H](O)[C@@H]1O,-0.327
4,CCNC(=O)[C@H]1O[C@@H](n2cnc3c(Nc4ccc(OCC(=O)Nc5ccc6c(c5)OCO6)cc4)ncnc32)[C@H](O)[C@@H]1O,0.64
5,CCNC(=O)[C@H]1O[C@@H](n2cnc3c(Nc4ccc(OCC(=O)NC5CCCCC5)cc4)ncnc32)[C@H](O)[C@@H]1O,-0.308
6,Nc1nc(OCCc2c[nH]c3ccccc23)nc2c1ncn2[C@@H]1O[C@H](CO)[C@@H](O)[C@H]1O,-0.33
7,Nc1nc(OCCc2c[nH]c3ccc(O)cc23)nc2c1ncn2[C@@H]1O[C@H](CO)[C@@H](O)[C@H]1O,-0.806
8,CCNC(=O)[C@H]1O[C@@H](n2cnc3c(Nc4ccc(OCC(=O)Nc5ccc(I)cc5)cc4)ncnc32)[C@H](O)[C@@H]1O,0.71
9,Nc1nc(OCCc2c[nH]c3ccc(Br)cc23)nc2c1ncn2[C@@H]1O[C@H](CO)[C@@H](O)[C@H]1O,-0.416
10,OC[C@H]1O[C@@H](n2cnc3c(NCc4ccccc4)ncnc32)[C@H](O)[C@@H]1O,-1.49
11,CCCCC#Cc1nc(NC)c2ncn([C@@H]3O[C@H](CO)[C@@H](O)[C@H]3O)c2n1,-1.62
12,CCNC(=O)[C@H]1O[C@@H](n2cnc3c(NNC(=O)c4ccc(C)s4)ncnc32)[C@H](O)[C@@H]1O,-0.232
13,Nc1nc(OCCc2cccc3ccccc23)nc2c1ncn2[C@@H]1O[C@H](CO)[C@@H](O)[C@H]1O,-1.01
14,CNc1nc(C#C[C@@H](O)c2ccccc2)nc2c1ncn2[C@@H]1O[C@H](CO)[C@@H](O)[C@H]1O,-0.035
15,CCNC(=O)[C@H]1O[C@@H](n2cnc3c(Nc4ccc(OCC(=O)Nc5cc(OC)cc(OC)c5)cc4)ncnc32)[C@H](O)[C@@H]1O,0.461
16,OC[C@H]1O[C@@H](n2cnc3c(Nc4ccccc4)ncnc32)[C@H](O)[C@@H]1O,-1.31
17,Nc1nc(OCCc2c[nH]c3ccc(I)cc23)nc2c1ncn2[C@@H]1O[C@H](CO)[C@@H](O)[C@H]1O,-1.13
18,CCNC(=O)[C@H]1O[C@@H](n2cnc3c(NNC(=O)c4ccco4)ncnc32)[C@H](O)[C@@H]1O,0.29
19,CCNC(=O)[C@H]1O[C@@H](n2cnc3c(NNC(=O)c4ccco4)nc(Cl)nc32)[C@H](O)[C@@H]1O,-0.118
20,CCNC(=O)[C@H]1O[C@@H](n2cnc3c(Nc4ccc(OCC(=O)Nc5ccc(OC)c(OC)c5)cc4)ncnc32)[C@H](O)[C@@H]1O,0.533
21,CCNC(=O)[C@H]1O[C@@H](n2cnc3c(Nc4ccc(OCC(=O)Nc5ccc(N6CCOCC6)cc5)cc4)ncnc32)[C@H](O)[C@@H]1O,0.287
22,CC(C)Nc1nc(C#C[C@H](O)c2ccccc2)nc2c1ncn2[C@@H]1O[C@H](CO)[C@@H](O)[C@H]1O,-0.569
23,CC(C)Nc1nc(C#C[C@@H](O)c2ccccc2)nc2c1ncn2[C@@H]1O[C@H](CO)[C@@H](O)[C@H]1O,0.398
24,CNc1nc(C#CCCCc2ccccc2)nc2c1ncn2[C@@H]1O[C@H](CO)[C@@H](O)[C@H]1O,-1.62

row,SMILES,Activity
1,CCNC(=O)[C@H]1O[C@@H](n2cnc3c(Nc4ccc(OCC(=O)Nc5ccccc5)cc4)ncnc32)[C@H](O)[C@@H]1O,1.33
2,CCNC(=O)[C@H]1O[C@@H](n2cnc3c(NNC(=O)c4ccc(C)[nH]4)nc(Cl)nc32)[C@H](O)[C@@H]1O,-0.039
3,Nc1nc(OCCc2c[nH]c3cc(Br)ccc23)nc2c1ncn2[C@@H]1O[C@H](CO)[C@@H](O)[C@H]1O,0.0389
4,CCNC(=O)[C@H]1O[C@@H](n2cnc3c(NNC(=O)c4ccc(C)o4)ncnc32)[C@H](O)[C@@H]1O,-0.152
5,CCNC(=O)[C@H]1O[C@@H](n2cnc3c(Nc4ccc(OCC(=O)NCc5ccccc5)cc4)ncnc32)[C@H](O)[C@@H]1O,0.014
6,CC(C)(C)OC(=O)C1CCCN1C[C@@H](O)[C@H](Cc1ccccc1)NC(=O)[C@H](CC(N)=O)NC(=O)OCc1ccccc1 (stereo not given in full),-0.405
7,CCNC(=O)[C@H]1O[C@@H](n2cnc3c(Nc4ccc(OCC(=O)Nc5ccc(F)cc5)cc4)ncnc32)[C@H](O)[C@@H]1O,1.01
8,Nc1nc(C#C[C@@H](O)c2ccccc2)nc2c1ncn2[C@@H]1O[C@H](CO)[C@@H](O)[C@H]1O,0.416
9,CCNc1nc(C#C[C@@H](O)c2ccccc2)nc2c1ncn2[C@@H]1O[C@H](CO)[C@@H](O)[C@H]1O,0.517
10,CCNC(=O)[C@H]1O[C@@H](n2cnc3c(Nc4ccc(OCC(=O)Nc5ccc(Br)cc5)cc4)ncnc32)[C@H](O)[C@@H]1O,1.17
11,CCNC(=O)[C@H]1O[C@@H](n2cnc3c(NNC(=O)Cc4cccs4)nc(Cl)nc32)[C@H](O)[C@@H]1O,-0.576
12,CCNC(=O)[C@H]1O[C@@H](n2cnc3c(Nc4ccc(OCC(=O)Nc5ccccc5)cc4)nc(Cl)nc32)[C@H](O)[C@@H]1O,0.561
13,CCCCC#Cc1nc(N)c2ncn([C@@H]3O[C@H](CO)[C@@H](O)[C@H]3O)c2n1,-1.62
14,CCNC(=O)[C@H]1O[C@@H](n2cnc3c(Nc4ccc(OCC(=O)Nc5ccncc5)cc4)ncnc32)[C@H](O)[C@@H]1O,0.681
15,CCNC(=O)[C@H]1O[C@@H](n2cnc3c(N)nc(C#C[C@H](O)c4ccccc4)nc32)[C@H](O)[C@@H]1O,0
16,CCNC(=O)[C@H]1O[C@@H](n2cnc3c(NNC(=O)c4ccsc4)nc(Cl)nc32)[C@H](O)[C@@H]1O,-0.449
17,COc1ccc2[nH]cc(CCOc3nc(N)c4ncn([C@@H]5O[C@H](CO)[C@@H](O)[C@H]5O)c4n3)c2c1,-0.951
18,CCNC(=O)[C@H]1O[C@@H](n2cnc3c(NNC(=O)c4cccs4)nc(Cl)nc32)[C@H](O)[C@@H]1O,-0.097
19,CCNC(=O)[C@H]1O[C@@H](n2cnc3c(NNC(=O)c4ccc(Br)o4)ncnc32)[C@H](O)[C@@H]1O,-0.363
20,CCCCC#Cc1nc(NC(C)C)c2ncn([C@@H]3O[C@H](CO)[C@@H](O)[C@H]3O)c2n1,-1.62
21,Nc1nc(C#C[C@H](O)c2ccccc2)nc2c1ncn2[C@@H]1O[C@H](CO)[C@@H](O)[C@H]1O,-0.412
22,CCNC(=O)[C@H]1O[C@@H](n2cnc3c(Nc4ccc(OCC(=O)NCc5ccccc5)cc4)nc(Cl)nc32)[C@H](O)[C@@H]1O,-0.053
23,CCNC(=O)[C@H]1O[C@@H](n2cnc3c(Nc4ccc(OCC(=O)NCc5ccc(OC)cc5)cc4)ncnc32)[C@H](O)[C@@H]1O,-0.19
24,CCNC(=O)[C@H]1O[C@@H](n2cnc3c(Nc4ccc(OCC(=O)Nc5ccc(C(C)(C)C)cc5)cc4)ncnc32)[C@H](O)[C@@H]1O,0.976

row,SMILES,Activity
1,Nc1nc(Cl)nc2c1ncn2[C@@H]1O[C@H](CO)[C@@H](O)[C@H]1O,-0.889
2,Nc1nc(OCCc2c[nH]c3ccc(F)cc23)nc2c1ncn2[C@@H]1O[C@H](CO)[C@@H](O)[C@H]1O,-0.739
3,CCNC(=O)[C@H]1O[C@@H](n2cnc3c(Nc4ccc(OCC(=O)NC5CCCCC5)cc4)nc(Cl)nc32)[C@H](O)[C@@H]1O,-0.29
4,Nc1nc(OCCc2ccccc2)nc2c1ncn2[C@@H]1O[C@H](CO)[C@@H](O)[C@H]1O,-1.4
5,CCNC(=O)[C@H]1O[C@@H](n2cnc3c(N)ncnc32)[C@H](O)[C@@H]1O,0
6,Nc1ncnc2c1ncn2[C@@H]1O[C@H](C(=O)NC2CC2)[C@@H](O)[C@H]1O,-0.233
7,Nc1nc(OCCc2c[nH]c3cc(Cl)ccc23)nc2c1ncn2[C@@H]1O[C@H](CO)[C@@H](O)[C@H]1O,-0.188
8,CCNc1nc(OCCc2c[nH]c3ccccc23)nc2c1ncn2[C@@H]1O[C@H](CO)[C@@H](O)[C@H]1O,-1.37
9,CCNC(=O)[C@H]1O[C@@H](n2cnc3c(N)nc(C#C[C@@H](O)c4ccccc4)nc32)[C@H](O)[C@@H]1O,1.04
10,CCNc1nc(C#C[C@H](O)c2ccccc2)nc2c1ncn2[C@@H]1O[C@H](CO)[C@@H](O)[C@H]1O,-0.579
11,O=S(=O)(O)c1ccc(Nc2ncnc3c2ncn3[C@@H]2O[C@H](CO)[C@@H](O)[C@H]2O)cc1,-1.23
12,CNc1nc(C#C[C@H](O)c2ccccc2)nc2c1ncn2[C@@H]1O[C@H](CO)[C@@H](O)[C@H]1O,-1.62
13,CCCCC#Cc1nc(NCC)c2ncn([C@@H]3O[C@H](CO)[C@@H](O)[C@H]3O)c2n1,-1.62
14,CCNC(=O)[C@H]1O[C@@H](n2cnc3c(NNC(=O)c4ccc[nH]4)nc(Cl)nc32)[C@H](O)[C@@H]1O,-0.351
15,Nc1nc(OCCc2cc[nH]c2)nc2c1ncn2[C@@H]1O[C@H](CO)[C@@H](O)[C@H]1O,-1.27
16,Nc1nc(OCCc2cccs2)nc2c1ncn2[C@@H]1O[C@H](CO)[C@@H](O)[C@H]1O,-1.1
17,CCNC(=O)[C@H]1O[C@@H](n2cnc3c(Nc4ccc(OCC(=O)Nc5ccc(OC)cc5)cc4)nc(Cl)nc32)[C@H](O)[C@@H]1O,-0.366
18,CCNC(=O)[C@H]1O[C@@H](n2cnc3c(Nc4ccc(OCC(=O)Nc5ccc(I)cc5C(F)(F)F)cc4)ncnc32)[C@H](O)[C@@H]1O,0.161
19,CCNC(=O)[C@H]1O[C@@H](n2cnc3c(N)nc(OCCc4c[nH]c5ccccc45)nc32)[C@H](O)[C@@H]1O,-0.849
20,Nc1nc(OCCc2c[nH]c3ccc(Cl)cc23)nc2c1ncn2[C@@H]1O[C@H](CO)[C@@H](O)[C@H]1O,-1.19
21,CCNC(=O)[C@H]1O[C@@H](n2cnc3c(Nc4ccc(OCC(=O)Nc5ccc(Cl)cc5)cc4)ncnc32)[C@H](O)[C@@H]1O,1.1
22,CCNC(=O)[C@H]1O[C@@H](n2cnc3c(Nc4ccc(OCC(=O)Nc5ccc(OC)cc5)cc4)ncnc32)[C@H](O)[C@@H]1O,0.68

# Source: ChEMBL document CHEMBL1145544, “Probing distal regions of the A2B adenosine receptor by quantitative structure-activity relationship modeling of known and novel agonists” (J Med Chem, 2008)
